pIC50, pKi: −log10 of the molar value. Active and inactive are the calls of the source. The calls are words filed in the database; no cut-off is given here.
Experiments:
[1] = target: Replicase polyprotein 1ab (Severe acute respiratory syndrome-related coronavirus) (UniProt P0C6X7); assay: Inhibition of SARS coronavirus recombinant 3C-like protease expressed in Escherichia coli BL21(DE3) at 100 uM after 18 mins by FRET based assay
[2] = target: T1, Replicase polyprotein 1ab (Severe acute respiratory syndrome-related coronavirus, UniProt P0C6X7); assay: Inhibition of SARS coronavirus recombinant 3C-like protease expressed in Escherichia coli BL21(DE3) after 30 mins by FRET based assay
[3] = target: Replicase polyprotein 1ab (Severe acute respiratory syndrome-related coronavirus) (UniProt P0C6X7); assay: Competitive inhibition of SARS coronavirus recombinant 3C-like protease expressed in Escherichia coli BL21(DE3) by Dixon plot analysis
Summary of the method: (§1)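 Inhibitor at 0, 20, 30, 40, 50 and 60 μM; substrate at 5, 7.5 and 10 μM. Mode assigned from Lineweaver–Burk and Dixon plots. Km and Ki come from linear regression, with Ki taken from the common x-axis intercept on the Dixon plot.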

[4] = target: T1, Replicase polyprotein 1ab; assay: Inhibition of SARS coronavirus recombinant 3C-like protease expressed in Escherichia coli BL21(DE3) by Lineweaver-Burk plot analysis; summary of the method: as §1

SMILES | inhibition [1] [%] | pIC50 [2] | inhibition [3] | pKi [4]
Nc1nc(CSc2nnc(-c3cccc4ccccc34)n2-c2ccccc2)cs1 | 58.2 | 4.23 |  | 
Cc1ccc(C(=O)N/C(=C\c2ccc(-c3cccc([N+](=O)[O-])c3)o2)C(=O)NCCCN(C)C)cc1 | 82.6 | 4.41 | Active | 5.04
Cc1nc(C)c(C(=O)C2=C(O)C(=O)N(CCCN3CCOCC3)C2c2cccc([N+](=O)[O-])c2)s1 (stereo not drawn) | 49.1 | 3.99 |  | 
COc1cc(/C=N/NC(=O)/C(=C\c2ccccc2)NC(=O)c2ccccc2)cc(OC)c1O | 56.1 | 4.11 |  | 
O=C(CSc1ncnc2c1sc1nc(N3CCOCC3)c3c(c12)CCCC3)NCc1ccco1 | 53.3 | 4.04 |  | 
Cc1ccc(C(=O)N/C(=C\c2ccc(-c3ccccc3[N+](=O)[O-])o2)C(=O)NCCCN(C)C)cc1 | 81.4 | 4.38 | Active | 5.00
COc1cc(C2C(C(=O)c3ccc(OCC(C)C)cc3C)=C(O)C(=O)N2CCN(C)C)ccc1O (stereo not drawn) | 61.4 | 4.20 |  | 
